From ChEMBL document CHEMBL1124288, “Synthesis and analgesic properties of N-substituted trans-4a-aryldecahydroisoquinolines” (J Med Chem, 1988) come the findings set out here.

Each structure is given as a SMILES string. Bounds are passed on as bounds.

The test system of one experiment is Mus musculus. Kind of experiment: Dose (sc) required for 50% reduction in frequency of writhing in mouse writhing analgesia test. It counts as functional. (In general: In writhing tests, fewer writhes than in controls are read as antinociception.)
In a further experiment the target is Mu-type opioid receptor (Rattus norvegicus, UniProt P33535). Kind of experiment: Binding affinity to Opioid receptor mu 1 in rat brain using [3H]-NAL as radioligand. It counts as tissue-based. In outline:
(§1)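 μ sites labelled with [3H]naloxone in rat brain homogenates. The assay details are given in an earlier report.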

The target of experiment [1] is Kappa-type opioid receptor (Cavia porcellus, UniProt P41144). Kind of experiment: Binding affinity to Opioid receptor kappa 1 in guinea pig cortex using [3H]EKC as radioligand.
Experiment [2] has as its target Mu-type opioid receptor (Rattus norvegicus) (UniProt P33535). Kind of experiment: Percent displacement of [3H]-NAL from Opioid receptor mu 1 in rat brain at 1000 nM conc. of compound. It counts as tissue-based.
The target is the same in experiment [3]. Kind of experiment: Binding affinity to Opioid receptor mu 1 in rat brain using [3H]NAL as radioligand. The class given is tissue-based. In outline: as §1
Experiment [4] addresses Kappa-type opioid receptor (Cavia porcellus) (UniProt P41144). Description: Percent displacement of [3H]EKC from Opioid receptor kappa 1 in guinea pig cortex at 100 nM conc. of compound.
Experiment [5] has the same target. Kind of experiment: Percent displacement of [3H]EKC from Opioid receptor kappa 1 in guinea pig cortex at 1000 nM conc. of compound.
A further experiment relates to Rattus norvegicus. Description: Dose (sc) required for a 2-s increase in reaction time in rat tail heat analgesia test. The class given is functional.
Experiment [6] addresses Mu-type opioid receptor (Rattus norvegicus) (UniProt P33535). Kind of experiment: Binding affinity to mu opioid receptor in rat brain using [3H]NAL as radioligand. The class given is tissue-based. The procedure, abridged:
as §1

In experiment [7] the target is Kappa-type opioid receptor (Cavia porcellus) (UniProt P41144). Description: Percent displacement of [3H]EKC from Opioid receptor kappa 1 at 100 nM conc. of compound. (Displacement assays read how much labelled ligand stays bound in the presence of the test substance.)
Experiment [8] has the same target. Kind of experiment: Percent displacement of [3H]EKC from Opioid receptor kappa 1 at 1000 nM conc. of compound.
Experiment [9] has as its target Mu-type opioid receptor (Rattus norvegicus) (UniProt P33535). Kind of experiment: Percent displacement of [3H]NAL from Opioid receptor mu 1 at 1000 nM conc. of compound.
Setting [10] is: Mus musculus, sc, read-out: ED50.

Chain of Mu-type opioid receptor (P33535 whole entry): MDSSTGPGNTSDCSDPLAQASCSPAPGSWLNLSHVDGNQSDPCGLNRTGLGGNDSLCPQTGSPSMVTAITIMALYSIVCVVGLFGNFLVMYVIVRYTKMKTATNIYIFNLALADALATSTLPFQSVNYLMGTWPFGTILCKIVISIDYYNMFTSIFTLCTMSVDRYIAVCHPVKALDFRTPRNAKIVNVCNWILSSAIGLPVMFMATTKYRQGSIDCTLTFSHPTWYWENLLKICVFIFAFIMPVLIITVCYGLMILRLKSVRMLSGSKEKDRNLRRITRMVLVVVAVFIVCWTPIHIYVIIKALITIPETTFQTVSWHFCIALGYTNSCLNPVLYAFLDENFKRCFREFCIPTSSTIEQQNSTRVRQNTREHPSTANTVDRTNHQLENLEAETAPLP
Chain of Mu-type opioid receptor (Rattus norvegicus) (P33535 whole entry): as above
Chain of Kappa-type opioid receptor (Cavia porcellus) (P41144 whole entry): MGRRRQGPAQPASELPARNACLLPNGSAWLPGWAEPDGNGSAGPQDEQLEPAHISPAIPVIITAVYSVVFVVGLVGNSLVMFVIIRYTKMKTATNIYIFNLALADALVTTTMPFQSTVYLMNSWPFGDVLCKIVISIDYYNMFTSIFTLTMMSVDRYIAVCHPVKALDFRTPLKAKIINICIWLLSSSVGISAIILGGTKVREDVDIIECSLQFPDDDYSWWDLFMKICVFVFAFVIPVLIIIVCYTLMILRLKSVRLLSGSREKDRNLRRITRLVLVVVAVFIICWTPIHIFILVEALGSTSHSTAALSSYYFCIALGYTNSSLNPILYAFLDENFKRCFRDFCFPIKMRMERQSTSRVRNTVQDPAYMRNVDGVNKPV
Chain of Kappa-type opioid receptor (P41144 whole entry): as above

As for `C[C@H]1[C@H]2Cc3ccc(O)cc3[C@]1(C)CCN2CC1CC1` [CYCLAZOCINE], the ED50 (commonly the dose that gives a 50% effect, or the effect in half of the subjects) in the experiment with Mus musculus (setting [10]) was found to be 0.07 mg/kg. Moreover, the Ki (usually a measure of affinity in units of concentration, obtained from inhibition or displacement) was 1.2 nM at Mu-type opioid receptor and 1.3 nM in experiment [1].

Take `Oc1cccc(C23CCCC[C@H]2CN(CC2CC2)CC3)c1` (single isomer, unassigned; (+)) [listing 1 of 2 here]: the Displacement in [2] is 35%; in [3], 4%; in [4] it was 5%; in experiment [5], 32%.

Turning to `CC(C)=CCN1CCC2(c3cccc(O)c3)CCCC[C@H]2C1` (some centres not stated), in the experiment with Mus musculus (setting [10]), the ED50 worked out at 1 mg/kg. Besides, the ED2sec in the experiment with Rattus norvegicus was 1.5 mg/kg.

Regarding `Oc1cccc(C23CCCC[C@H]2CN(CCc2ccccc2)CC3)c1` (single isomer, unassigned; (-)), the Ki on Mu-type opioid receptor was 0.23 nM; in experiment [1], 89 nM.

As to `CCN1CCC2(c3cccc(O)c3)CCCC[C@H]2C1` (some centres not stated), in the experiment with Mus musculus (setting [10]), the ED50 is 18.2 mg/kg. In the experiment on Rattus norvegicus, the ED2sec is greater than 100 mg/kg. The inhibition constant (Ki) at Mu-type opioid receptor was determined as 29 nM; in experiment [1], 529 nM.

For `CCCN1CCC2(c3cccc(O)c3)CCCC[C@H]2C1` (single isomer, unassigned; (-)) [listing 1 of 2 here], the Displacement worked out at 12% in experiment [4] and 46% in experiment [5].

Take `CCN1CCC2(c3cccc(O)c3)CCCC[C@H]2C1` (single isomer, unassigned; (+)): the Displacement in experiment [2] stood at 70%; in experiment [4], 0%; in experiment [6] it was 34%; in [5], 15%.

On to `Oc1cccc(C23CCCC[C@H]2CN(CCc2ccccc2)CC3)c1` (some centres not stated), for which the ED50 in the experiment on Mus musculus (setting [10]) was determined as 0.3 mg/kg. For the same compound, in the experiment on Rattus norvegicus, the ED2sec came out at 0.08 mg/kg.

For the compound `CN1CCC2(c3ccccc3)CCCC[C@H]2C1` (some centres not stated), the ED50 in the experiment on Mus musculus (setting [10]) turned out to be 3.5 mg/kg. For the same compound, the ED2sec in the experiment on Rattus norvegicus came to 8.8 mg/kg.

Regarding `CCCN1CCC2(c3cccc(O)c3)CCCC[C@H]2C1` (single isomer, unassigned; (+)), the Displacement turned out to be 83% in experiment [2], 43% in experiment [3] and 4% in experiment [4].

As to `CN1CCC2(c3cccc(O)c3)CCCC[C@H]2C1` (single isomer, unassigned; (-)), in the experiment with Mus musculus, the ED50 is 2.1 mg/kg. The ED2sec with Rattus norvegicus came out at 1.6 mg/kg. The Ki on Mu-type opioid receptor was 8.9 nM; in [1], 433 nM.

As for `C=CCN1CCC2(c3cccc(O)c3)CCCC[C@H]2C1` (some centres not stated), the ED50 in the experiment with Mus musculus (setting [10]) worked out at 1 mg/kg. The compound also gave an ED2sec with Rattus norvegicus of 1.4 mg/kg.

For `CCCN1CCC2(c3cccc(O)c3)CCCC[C@H]2C1` (single isomer, unassigned; (-)) [listing 2 of 2 here], the Ki at Mu-type opioid receptor worked out at 473 nM.

Regarding `CCCN1CCC2(c3cccc(O)c3)CCCC[C@H]2C1` (some centres not stated), the ED50 with Mus musculus (setting [10]) amounted to 1.5 mg/kg. Besides, the ED2sec with Rattus norvegicus turned out to be 1.3 mg/kg.

Turning to `CC(C)=CCN1CC[C@]2(C)c3cc(O)ccc3C[C@H]1[C@H]2C` [(+)-PENTAZOCINE], in the experiment on Mus musculus (setting [10]), the ED50 amounted to 2 mg/kg. Moreover, the ED2sec in the experiment on Rattus norvegicus was 2.6 mg/kg. For the same compound, the Ki at Mu-type opioid receptor is 6.9 nM; in [1] it was 75 nM.

As to `C=CCN1CC[C@]23c4c5ccc(O)c4O[C@H]2[C@@H](O)C=C[C@H]3[C@H]1C5` [NALORPHINE], in the experiment on Mus musculus (setting [10]), the ED50 is 0.7 mg/kg. The compound further returned an ED2sec in the experiment with Rattus norvegicus greater than 100 mg/kg. For the same compound, the Ki at Mu-type opioid receptor turned out to be 6.5 nM; in [1], 15 nM.

As for `Oc1cccc(C23CCCC[C@H]2CN(CC2CC2)CC3)c1` (single isomer, unassigned; (+)) [listing 2 of 2 here], the ED50 in the experiment on Mus musculus is greater than 50 mg/kg. Further, in the experiment with Rattus norvegicus, the ED2sec is greater than 50 mg/kg.

Turning to `Oc1cccc(C23CCCC[C@H]2CN(CCc2ccccc2)CC3)c1` (single isomer, unassigned; (+)), the Displacement in experiment [2] worked out at 74%; in [3], 19%; in experiment [4], 8%; in [5], 53%.

Consider `CN1CCC2(c3cccc(O)c3)CCCC[C@H]2C1` (single isomer, unassigned; (+)), for which, in the experiment with Mus musculus, the ED50 amounted to 0.4 mg/kg. Besides, the ED2sec in the experiment with Rattus norvegicus stood at 0.3 mg/kg. Besides, the inhibition constant (Ki) at Mu-type opioid receptor amounted to 0.96 nM; in experiment [1], 61 nM.

For the compound `Oc1cccc(C23CCCC[C@H]2CN(CC2CCC2)CC3)c1` (some centres not stated), the ED50 in the experiment with Mus musculus (setting [10]) came to 0.6 mg/kg.

Regarding `Oc1cccc(C23CCCC[C@H]2CN(CC2CC2)CC3)c1` (single isomer, unassigned; (-)), in the experiment on Mus musculus, the ED50 is 2.2 mg/kg. The ED2sec with Rattus norvegicus was determined as 3 mg/kg. The Ki is 4.2 nM on Mu-type opioid receptor and 2.5 nM in experiment [1].

The compound `CN1CCC2(c3cccc(O)c3)CCCC[C@H]2C1` (stereo in doubt; 13) returned an ED50 with Mus musculus of 0.5 mg/kg. The same compound showed an ED2sec with Rattus norvegicus of 0.4 mg/kg.

For the compound `Oc1cccc(C23CCCC[C@H]2CN(CC2CC2)CC3)c1` (stereo in doubt; 29), in the experiment with Mus musculus, the ED50 stood at 3.3 mg/kg. In the experiment with Rattus norvegicus, the ED2sec came out at 5.6 mg/kg.

As to `COc1cccc(C23CCCC[C@H]2CN(C)CC3)c1` (some centres not stated), the ED50 with Mus musculus (setting [10]) stood at 1.2 mg/kg. This compound also gave an ED2sec in the experiment with Rattus norvegicus of 3.3 mg/kg.

Regarding `C=CCN1CCC2(c3cccc(O)c3)CCCC[C@H]2C1` (single isomer, unassigned; (+)), the Displacement turned out to be 2% in [7], 15% in experiment [3], 16% in experiment [8] and 42% in [9].

In the case of `CN1CC[C@]23c4c5ccc(O)c4O[C@H]2[C@@H](O)C=C[C@H]3[C@H]1C5` [MORPHINE], the ED50 in the experiment with Mus musculus (setting [10]) is 0.9 mg/kg. Moreover, the ED2sec with Rattus norvegicus amounted to 0.7 mg/kg.
